Activity calls are given as the source filed them. No cut-off for these calls is given here.
Key:
MCF7 [1] = experiment: Cytotoxicity against human MCF7 cells after 48 hrs by MTT assay; type: functional, cell-based; details: for IC50: MCF7, 48 h
Method in brief: (§1)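 MCF7 cells (RPMI 1640, 10% FBS) seeded at 5 × 10^3 per well and left overnight to attach. Compounds in DMSO (<0.1%) added at 0.78–100 μM for 48 h (or 72 h), then MTT read-out. Viability is Ad/Ac × 100 against untreated controls, with 5 replicates per dose and two independent experiments. IC50 is the concentration giving 50% growth inhibition.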

MCF7 [2] = experiment: Increase in endogenous C14-ceramide level in human MCF7 cells at 10 uM after 2 hrs by LC/MS analysis relative to control; type: functional
Method in brief: (§2)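 MCF7 cells treated with 10μM compound for 2 h. Endogenous ceramide species and sphingosine were measured in a Bligh & Dyer lipid extract and normalized to phospholipid phosphate (pmol/nmol Pi). Results are given as % of control, each dose in duplicate.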

MCF7 [3] = experiment: Increase in endogenous C16-ceramide level in human MCF7 cells at 10 uM after 2 hrs by LC/MS analysis relative to control; type: functional; method in brief: as §2
MCF7 [4] = experiment: Increase in endogenous total ceramide level in human MCF7 cells at 10 uM after 2 hrs by LC/MS analysis relative to control; type: functional; method in brief: as §2
MCF7 [5] = experiment: Decrease in endogenous sphingosine level in human MCF7 cells at 10 uM after 2 hrs by LC/MS analysis relative to control; type: functional; set-up: scale not given: the % may be the effect or the level left; method in brief: as §2
[6] = molecular target: T1, Acid ceramidase (Homo sapiens) (UniProt Q13510); experiment: Inhibition of acid ceramidase in human MCF7 cell lysate at 50 uM by scintillation counting; type: cell-free
T1 sequence (whole entry): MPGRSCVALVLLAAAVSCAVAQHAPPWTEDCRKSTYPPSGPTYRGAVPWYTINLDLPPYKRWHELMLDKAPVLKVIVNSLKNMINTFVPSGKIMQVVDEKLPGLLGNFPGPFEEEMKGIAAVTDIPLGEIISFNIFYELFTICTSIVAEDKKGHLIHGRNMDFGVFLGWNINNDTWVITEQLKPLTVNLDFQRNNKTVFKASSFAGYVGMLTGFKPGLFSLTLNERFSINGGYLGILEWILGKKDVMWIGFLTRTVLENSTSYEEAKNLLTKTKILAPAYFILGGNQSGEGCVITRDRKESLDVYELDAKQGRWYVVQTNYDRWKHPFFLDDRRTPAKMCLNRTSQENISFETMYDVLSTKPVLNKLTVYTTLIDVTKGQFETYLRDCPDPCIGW
Method in brief: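 MCF7 lysate prepared in pH 4.5 acetate buffer (5mM MgCl2, 1mM EDTA, 0.5% Triton X-100) served as the enzyme source. Substrate was [3H]C16-ceramide in Triton/cholate, dried down with compound from ethanol stock. The reaction was run at final pH about 4.2 and 37°C for 1 h, then stopped with Dole's reagent. Released [3H]palmitic acid was counted by scintillation. Duplicates, reported as % control.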

MCF7 [7] = experiment: Induction of apoptosis in human MCF7 cells assessed as increase in caspase 3/7 activity at 10 uM after 24 hrs; type: functional
Method in brief: (§3)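 MCF7 cells seeded at 5 × 10^3 per well overnight, then given vehicle or compound at the indicated concentrations. After 8 h and 24 h, caspase 3/7 activity was measured with the Apo-ONE homogeneous kit (fluorescence, ex 485/em 520 nm). Data are mean ±SD.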

MCF7 [8] = experiment: Induction of apoptosis in human MCF7 cells assessed as increase in caspase 3/7 activity after 24 hrs; type: functional, cell-based; method in brief: as §3
MCF7 [9] = experiment: Induction of lysosomal destabilization in human MCF7 cells assessed as reduction in stability at 10 uM after 1 hr by FACS; type: functional; set-up: scale not given: the % may be the effect or the level left
Method in brief: (§4)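 MCF7 cells seeded at 5 × 10^5 per well overnight, then moved to fresh 2% FBS medium with compound in DMSO or DMSO alone at 37°C for 1 and 5 h. 200nM LysoTracker Red was added for 30 min, and cells were trypsinized, washed and analysed by FACS (564–606nm, ≥10,000 events). A fall in fluorescence indicates a rise in lysosomal pH. Triplicates, reported as % control.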

MCF7 [10] = experiment: Induction of lysosomal destabilization in human MCF7 cells assessed as reduction in stability at 10 uM after 5 hrs by FACS; type: functional, cell-based; method in brief: as §4
MCF7 [11] = experiment: Cytotoxicity against human MCF7 cells after 72 hrs by MTT assay; type: functional, cell-based; details: MCF7, 72 h; method in brief: as §1
[12] = molecular target: T1, Acid ceramidase (Homo sapiens); experiment: Inhibition of acid ceramidase in human MCF7 cells at 10 uM after 2 hrs by scintillation counting; type: cell-based
Method in brief: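 MCF7 cells were treated with 10μM compound for 2 h, scraped and lysed in acidic buffer. Acid ceramidase activity in the lysate was assayed with [3H]C16-ceramide at pH about 4.2, 37°C for 1 h, counting released [3H]palmitic acid. Duplicates, reported as % control.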

MCF7 [13] = experiment: Induction of lysosomal destabilization in human MCF7 cells assessed as reduction in stability at 10 uM after 1 to 5 hrs by FACS; type: functional; method in brief: as §4
MCF7 [14] = experiment: Increase in endogenous C24:1-ceramide level in human MCF7 cells at 10 uM after 2 hrs by LC/MS analysis relative to control; type: functional; method in brief: as §2
MCF7 [15] = experiment: Increase in endogenous sphingosine level in human MCF7 cells at 10 uM after 2 hrs by LC/MS analysis relative to control; type: functional; method in brief: as §2
MCF7 [16] = experiment: Increase in endogenous C24-ceramide level in human MCF7 cells at 10 uM after 2 hrs by LC/MS analysis relative to control; type: functional; method in brief: as §2
MCF7 [17] = experiment: Increase in endogenous C18-ceramide level in human MCF7 cells at 10 uM after 2 hrs by LC/MS analysis relative to control; type: functional; method in brief: as §2
MCF7 [18] = experiment: Induction of apoptosis in human MCF7 cells at 5 uM after 24 hrs; type: functional, cell-based; details: MCF7, 24 h

| SMILES | inhibition [6] [%] | inhibition [12] [%] | Activity [12] | IC50 (MCF7 [18]) [µM] | Activity (MCF7 [1]) | IC50 (MCF7 [1]) [µM] | Activity (MCF7 [2]) [%] | Activity (MCF7 [3]) [%] | Activity (MCF7 [4]) [%] | Activity (MCF7 [5]) [%] | Activity (MCF7 [7]) [%] | Activity (MCF7 [8]) | Activity (MCF7 [9]) [%] | Activity (MCF7 [10]) | IC50 (MCF7 [11]) [µM] | Activity (MCF7 [13]) | Activity (MCF7 [14]) [%] | Activity (MCF7 [15]) [%] | Activity (MCF7 [16]) [%] | Activity (MCF7 [17]) [%] |
| --- | --- | --- | --- | --- | --- | --- | --- | --- | --- | --- | --- | --- | --- | --- | --- | --- | --- | --- | --- | --- |
| O=C(CCCCCCCCCCCn1ccnc1)N[C@H](CO)[C@H](O)c1ccc([N+](=O)[O-])cc1 | – | – | – | – | Dose-dependent effect | 14.8 | 200 | 120 | 98 | 50 | – | – | – | – | – | – | – | – | – | – |
| NCCCCCCCCCCCC(=O)N[C@H](CO)[C@H](O)c1ccc([N+](=O)[O-])cc1 | – | – | – | – | Dose-dependent effect | 6.43 | 200 | 120 | 98 | 50 | – | – | – | – | – | – | – | – | – | – |
| CNCCCCCCCCCCCC(=O)N[C@H](CO)[C@H](O)c1ccc([N+](=O)[O-])cc1 | – | – | – | – | Dose-dependent effect | 15.5 | 200 | 120 | 98 | 50 | – | – | – | – | – | – | – | – | – | – |

Continued, in another order:

| inhibition [6] [%] | inhibition [12] [%] | Activity [12] | IC50 (MCF7 [18]) [µM] | SMILES | Activity (MCF7 [1]) | IC50 (MCF7 [1]) [µM] | Activity (MCF7 [2]) [%] | Activity (MCF7 [3]) [%] | Activity (MCF7 [4]) [%] | Activity (MCF7 [5]) [%] | Activity (MCF7 [7]) [%] | Activity (MCF7 [8]) | Activity (MCF7 [9]) [%] | Activity (MCF7 [10]) | IC50 (MCF7 [11]) [µM] | Activity (MCF7 [13]) | Activity (MCF7 [14]) [%] | Activity (MCF7 [15]) [%] | Activity (MCF7 [16]) [%] | Activity (MCF7 [17]) [%] |
| --- | --- | --- | --- | --- | --- | --- | --- | --- | --- | --- | --- | --- | --- | --- | --- | --- | --- | --- | --- | --- |
| 5 | – | – | – | O=C(CCCCCCCCCCCN1CCOCC1)N[C@H](CO)[C@H](O)c1ccc([N+](=O)[O-])cc1 | Dose-dependent effect | 49.9 | 200 | 120 | 98 | 50 | – | – | – | – | – | – | – | – | – | – |
| 5 | – | – | – | CCCCCCCCNCCCCCC(=O)N[C@H](CO)[C@H](O)c1ccc([N+](=O)[O-])cc1 | Dose-dependent effect | 12.1 | 200 | 120 | 98 | 50 | – | – | – | – | – | – | – | – | – | – |
| 55 | 65 | – | – | CN(C)CCCCCCCCCCCC(=O)N[C@H](CO)[C@H](O)c1ccc([N+](=O)[O-])cc1 | Dose-dependent effect | 10.2 | 300 | 143 | – | 50 | 175 | Dose-dependent effect | 10 | inactive | 7.2 | – | – | – | – | – |
| 90 | – | inactive | – | CCCCCCCCCCCCCC(=O)N[C@H](CO)[C@H](O)c1ccc([N+](=O)[O-])cc1 | Dose-dependent effect | 19.6 | 135 | 135 | – | – | – | – | – | – | – | inactive | 135 | 140 | 135 | 135 |
| – | 35 | – | 5 | CCCCCCCCCCCCCCN[C@H](CO)[C@H](O)c1ccc([N+](=O)[O-])cc1.Cl | Dose-dependent effect | 4.29 | 220 | 200 | – | 30 | – | – | – | – | – | 90% | – | – | – | 160 |

Source: ChEMBL document CHEMBL1152760, “Synthesis and bioevaluation of omega-N-amino analogs of B13” (Bioorg Med Chem, 2009)
